Results reported in ChEMBL document CHEMBL3526126, “Amide hydrolysis of a novel chemical series of microsomal prostaglandin E synthase-1 inhibitors induces kidney toxicity in the rat” (Drug Metab Dispos, 2013).
≈ marks a conversion by molar mass, not a printed value.

What was measured:
Rattus norvegicus [1] = assay: Toxicity in Wistar Hannover rat kidney assessed as pale organ discoloration at 1000 umol/kg, po qd administered for 7 days measured on day 7 by necroscopic analysis; type: organism-based; conditions: in vivo, 168 h
Rattus norvegicus [2] = assay: Toxicity in Wistar Hannover rat kidney assessed as multiple pyogranuloma in renal pelvis at 1000 umol/kg, po qd administered for 7 days measured after day 8 by hematoxylin/eosin staining-based light microscopic analysis; type: organism-based; conditions: in vivo, 168 h
Procedure, shortened: (§1)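 Wistar Hannover rats, about 8 weeks old, were gavaged once daily (10 ml/kg) for 7 days. One day after the last dose they were killed by carotid exsanguination under isoflurane/oxygen. Kidneys were fixed in buffered formalin, embedded in paraffin, sectioned, stained with hematoxylin and eosin, and examined by light microscopy.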

Rattus norvegicus [3] = assay: Toxicity in Wistar Hannover rat kidney assessed as inflammation in renal pelvis at 1000 umol/kg, po qd administered for 7 days measured after day 8 by hematoxylin/eosin staining-based light microscopic analysis; type: organism-based; conditions: in vivo, 168 h; procedure, shortened: as §1
Rattus norvegicus [4] = assay: Toxicity in Wistar Hannover rat kidney assessed as papillitis at 1000 umol/kg, po qd administered for 7 days measured after day 8 by hematoxylin/eosin staining-based light microscopic analysis; type: organism-based; conditions: in vivo, 168 h; procedure, shortened: as §1
Rattus norvegicus [5] = assay: Toxicity in Wistar Hannover rat kidney assessed as increase in plasma creatinine level at 1000 umol/kg, po qd administered for 7 days measured on day 7; type: organism-based; conditions: in vivo, 168 h
Procedure, shortened: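 Wistar Hannover rats, about 8 weeks old, were acclimatized about 2 weeks and randomized by body weight. Dosing was by oral gavage (10 ml/kg) once daily for 7 days, with vehicle controls. At the end of dosing, plasma (lithium heparin) was taken from the orbital plexus under isoflurane/oxygen anaesthesia, and urea and creatinine were measured.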

[6] = Drug metabolism in Sprague-Dawley rat hepatocytes assessed as formation of benzene-1,2-disulfonamide metabolite M1 at 1 to 10 uM by radio monitoring method; type: ADME, cell-based, Hepatocyte
Procedure, shortened: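 Hepatocytes at 1 × 10^6 cells/ml in William's medium were incubated at 37°C with gentle shaking under 5% CO2, with substrate at […]. Separation was on an Atlantis T3 column (100 × 4.6 mm) at 1 ml/min, split 1:20 to the ion source and a flow scintillation monitor. Scintillation cocktail was added at 4 ml/min through a 0.5 ml flow cell.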

Rattus norvegicus [7] = assay: Drug metabolism in Wistar Hannover rat assessed as formation of mono-oxidized metabolite +16 in plasma at 500 umol/kg, po qd administered for 7 days measured on day 7 by LC-MS analysis; type: ADME, organism-based; conditions: in vivo, 168 h
Rattus norvegicus [8] = assay: Drug metabolism in Wistar Hannover rat assessed as formation of [14C]-4-(phenylethynyl)benzoic acid metabolite hyd in plasma at 500 umol/kg, po qd administered for 7 days measured on day 7 by radio monitoring method; type: ADME, organism-based; conditions: in vivo, 168 h
[9] = Solubility in rat urine at pH 7 after 5 hrs; type: physicochemical
Procedure, shortened: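 Samples in rat urine at pH 7.0 were incubated at 37°C for 5 hours. They were analysed by HPLC on a C18 column with photodiode array and single mass detection.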

[10] = Effect on rat mPGES-1
[11] = Cmax in female Wistar Hannover rat at 500 umol/kg, po qd measured on day 1; conditions: in vivo
[12] = Cmax in female Wistar Hannover rat at 1000 umol/kg, po qd measured on day 1; conditions: in vivo
[13] = AUC (0 to 24 hrs) in male Wistar Hannover rat at 500 umol/kg, po qd measured on day 1; conditions: plasma
[14] = AUC (0 to 24 hrs) in female Wistar Hannover rat at 1000 umol/kg, po qd measured on day 1; conditions: plasma
[15] = AUC (0 to 24 hrs) in male Wistar Hannover rat at 500 umol/kg, po qd administered for 7 days measured on day 7; conditions: plasma

Drug metabolism [6]: metabolite_not_detected
Drug metabolism (Rattus norvegicus [7]): metabolite_detected
Drug metabolism (Rattus norvegicus [8]): metabolite_detected
solubility at 5 h [9]: 45 µM (≈ 19.8 µg/mL)
Activity [10]: Not Active
Cmax [11]: 38 µM
Cmax [12]: 75 µM
AUC(0-t) at 24 h [13]: 840 µM·h
AUC(0-t) at 24 h [14]: 1020 µM·h
AUC at 24 h [15]: 480 µM·h
SMILES: NS(=O)(=O)c1ccccc1S(=O)(=O)NC(=O)c1ccc(C#Cc2ccccc2)cc1
Activity (Rattus norvegicus [1]): Toxic
Activity (Rattus norvegicus [2]): Toxic
Activity (Rattus norvegicus [3]): Toxic
Activity (Rattus norvegicus [4]): Toxic
Activity (Rattus norvegicus [5]): Toxic
